Data published in ChEMBL document CHEMBL1153382 (J Med Chem, 2009).
Calls of active or inactive are those of the source. The calls are words filed in the database; no cut-off is given here.

What was measured:
Homo sapiens = organism: Homo sapiens; assay: Selectivity ratio of EC50 for human 5HT2B receptor to EC50 for human 5HT2C receptor
[1] = target: T1, 5-hydroxytryptamine receptor 2C (Homo sapiens, UniProt P28335); assay: (§1) Agonist activity at human 5HT2C receptor expressed in HEK293 cells assessed as calcium flux by FLIPR assay; type: functional, cell-based
T1 sequence (P28335 whole entry): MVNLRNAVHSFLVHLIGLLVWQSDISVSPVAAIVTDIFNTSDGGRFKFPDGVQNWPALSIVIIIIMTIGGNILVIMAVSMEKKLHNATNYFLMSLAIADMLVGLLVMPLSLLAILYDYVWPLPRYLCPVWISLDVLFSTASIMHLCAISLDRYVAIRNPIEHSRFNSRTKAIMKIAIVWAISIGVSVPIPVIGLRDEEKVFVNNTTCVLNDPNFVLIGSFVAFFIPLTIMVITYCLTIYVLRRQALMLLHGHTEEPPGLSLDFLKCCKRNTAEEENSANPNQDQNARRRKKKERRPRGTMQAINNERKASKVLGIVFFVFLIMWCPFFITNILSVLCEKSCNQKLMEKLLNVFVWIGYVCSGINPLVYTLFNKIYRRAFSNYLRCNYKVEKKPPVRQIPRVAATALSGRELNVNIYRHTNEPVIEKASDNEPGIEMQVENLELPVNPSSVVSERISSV

[2] = target: T2, 5-hydroxytryptamine receptor 2A (Homo sapiens, UniProt P28223); assay: Agonist activity at human 5HT2A receptor expressed in HEK293 cells at 10 uM assessed as calcium flux by FLIPR assay relative to serotonin; type: functional, cell-based
[3] = target: T3, 5-hydroxytryptamine receptor 2B (Homo sapiens, UniProt P41595); assay: Agonist activity at human 5HT2B receptor expressed in HEK293 cells assessed as calcium flux by FLIPR assay; type: functional, cell-based
[4] = target: T3, 5-hydroxytryptamine receptor 2B; assay: Agonist activity at human 5HT2B receptor expressed in HEK293 cells at 10 uM assessed as calcium flux by FLIPR assay relative to serotonin; type: functional, cell-based
[5] = target: T2, 5-hydroxytryptamine receptor 2A; assay: Agonist activity at human 5HT2A receptor expressed in HEK293 cells assessed as calcium flux by FLIPR assay; type: functional, cell-based
[6] = target: Serotonin 2 receptors; 5-HT2a & 5-HT2c (Homo sapiens) (UniProt P28223+P28335); assay: Selectivity ratio of EC50 for human 5HT2A receptor to EC50 for human 5HT2C receptor
[7] = target: T4, 5-hydroxytryptamine receptor 2C (Homo sapiens) (UniProt P28335); assay: Agonist activity at human 5HT2C receptor expressed in HEK293 cells at 10 uM assessed as calcium flux by FLIPR assay relative to serotonin; type: functional, cell-based
T4 sequence (whole entry): T1 sequence (P28335 whole entry)

[8] = target: Sodium-dependent noradrenaline transporter (Homo sapiens, UniProt P23975); assay: Displacement of [3H]nisoxetine from NET
[9] = target: Sodium-dependent serotonin transporter (Homo sapiens, UniProt P31645); assay: Displacement of [3H]citalopram from SERT
[10] = target: T3, 5-hydroxytryptamine receptor 2B; assay: Displacement of [3H]LSD from human 5HT2B receptor
[11] = target: T2, 5-hydroxytryptamine receptor 2A; assay: Displacement of [3H]ketanserin from human 5HT2A receptor
[12] = target: Sodium-dependent dopamine transporter (Homo sapiens, UniProt Q01959); assay: Displacement of [3H]WIN-35428 from DAT
[13] = target: T1, 5-hydroxytryptamine receptor 2C; assay: Displacement of [3H]mesulergine from 5HT2C receptor
[14] = Selectivity ratio of Ki for human 5HT2B receptor to Ki for 5HT2C receptor
[15] = Selectivity ratio of Ki for human 5HT2A receptor to Ki for 5HT2C receptor
Mus musculus [16] = assay: Antidepressant activity in C57BL/6J mouse assessed as decrease in immobility time at 10 mg/kg, ip administered 30 mins prior to testing measured every 1 min for 6 mins by forced swim test relative to control; type: functional
Method in brief: (§2)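 Male C57BL/6J mice, 9 weeks old, housed 4 per cage on a 12 h light-dark cycle. Compound given ip in 10% DMSO in saline 30 min before testing. Each mouse was placed alone in a glass cylinder holding 12 cm of water at 23 ± 1 °C. Immobility (floating posture) was scored every 1 min over a 6 min trial and compared with vehicle.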

[17] = target: T4, 5-hydroxytryptamine receptor 2C (Homo sapiens); assay: as §1; type: functional, cell-based
Mus musculus [18] = assay: Antidepressant activity in C57BL/6J mouse assessed as decrease in immobility time at 30 mg/kg, ip administered 30 mins prior to testing measured every 1 min for 6 mins by forced swim test relative to control; type: functional; parameters: scale not given: the % may be the effect or the level left; conditions: route intraperitoneal; method in brief: as §2
Mus musculus [19] = assay: Antidepressant activity in C57BL/6J mouse assessed as decrease in immobility time at 60 mg/kg, ip administered 30 mins prior to testing measured every 1 min for 6 mins by forced swim test relative to control; type: functional; parameters: scale not given: the % may be the effect or the level left; conditions: route intraperitoneal; method in brief: as §2

Sodium-dependent dopamine transporter, sequence (Q01959 whole entry): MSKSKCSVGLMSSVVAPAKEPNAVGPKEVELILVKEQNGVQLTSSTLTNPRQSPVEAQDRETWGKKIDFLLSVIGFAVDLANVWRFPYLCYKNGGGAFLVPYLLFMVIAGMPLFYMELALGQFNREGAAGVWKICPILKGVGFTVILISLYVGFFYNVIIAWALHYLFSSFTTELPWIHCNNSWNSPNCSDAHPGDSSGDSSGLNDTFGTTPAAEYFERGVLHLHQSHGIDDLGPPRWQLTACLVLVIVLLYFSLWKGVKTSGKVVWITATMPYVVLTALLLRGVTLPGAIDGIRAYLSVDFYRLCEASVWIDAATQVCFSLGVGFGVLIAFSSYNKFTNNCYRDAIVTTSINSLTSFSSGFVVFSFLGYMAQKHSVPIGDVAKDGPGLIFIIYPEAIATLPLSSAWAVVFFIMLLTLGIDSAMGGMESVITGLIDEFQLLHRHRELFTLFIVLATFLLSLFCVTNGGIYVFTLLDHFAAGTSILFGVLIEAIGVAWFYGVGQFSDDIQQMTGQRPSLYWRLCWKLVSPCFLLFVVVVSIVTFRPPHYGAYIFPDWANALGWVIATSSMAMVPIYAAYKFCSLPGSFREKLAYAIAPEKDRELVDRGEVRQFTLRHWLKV
T3 sequence (P41595 whole entry): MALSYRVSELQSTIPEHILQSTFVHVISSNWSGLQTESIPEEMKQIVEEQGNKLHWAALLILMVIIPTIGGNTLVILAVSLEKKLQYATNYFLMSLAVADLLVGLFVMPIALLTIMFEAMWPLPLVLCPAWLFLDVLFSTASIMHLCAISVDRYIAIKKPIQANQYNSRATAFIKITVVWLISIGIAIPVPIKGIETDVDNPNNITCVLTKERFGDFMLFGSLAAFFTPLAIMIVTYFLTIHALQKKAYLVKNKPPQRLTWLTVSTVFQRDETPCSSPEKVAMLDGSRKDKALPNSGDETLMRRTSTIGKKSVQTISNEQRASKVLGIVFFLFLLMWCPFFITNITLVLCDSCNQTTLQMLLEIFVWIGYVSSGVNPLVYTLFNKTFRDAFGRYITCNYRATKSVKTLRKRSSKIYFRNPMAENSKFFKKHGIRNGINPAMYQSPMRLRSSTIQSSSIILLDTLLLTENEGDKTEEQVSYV
Sodium-dependent noradrenaline transporter, sequence (P23975 whole entry): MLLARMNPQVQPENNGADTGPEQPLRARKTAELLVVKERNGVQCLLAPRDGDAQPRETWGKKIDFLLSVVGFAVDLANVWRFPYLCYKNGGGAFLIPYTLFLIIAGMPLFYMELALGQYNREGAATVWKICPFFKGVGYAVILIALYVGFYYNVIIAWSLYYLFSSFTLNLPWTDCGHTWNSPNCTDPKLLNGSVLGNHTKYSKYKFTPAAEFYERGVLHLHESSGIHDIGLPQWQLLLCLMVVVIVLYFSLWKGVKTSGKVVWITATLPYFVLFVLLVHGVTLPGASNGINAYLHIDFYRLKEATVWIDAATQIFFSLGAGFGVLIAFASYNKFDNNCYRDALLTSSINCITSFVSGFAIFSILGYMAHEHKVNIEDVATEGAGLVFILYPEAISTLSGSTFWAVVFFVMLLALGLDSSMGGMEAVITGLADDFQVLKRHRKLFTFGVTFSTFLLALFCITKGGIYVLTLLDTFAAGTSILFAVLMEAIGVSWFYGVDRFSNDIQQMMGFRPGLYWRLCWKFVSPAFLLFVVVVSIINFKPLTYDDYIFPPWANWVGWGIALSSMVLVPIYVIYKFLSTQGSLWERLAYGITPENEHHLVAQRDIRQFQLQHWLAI
Serotonin 2 receptors; 5-HT2a & 5-HT2c (Homo sapiens), sequence (P28223 whole entry, looked up, one chain of several): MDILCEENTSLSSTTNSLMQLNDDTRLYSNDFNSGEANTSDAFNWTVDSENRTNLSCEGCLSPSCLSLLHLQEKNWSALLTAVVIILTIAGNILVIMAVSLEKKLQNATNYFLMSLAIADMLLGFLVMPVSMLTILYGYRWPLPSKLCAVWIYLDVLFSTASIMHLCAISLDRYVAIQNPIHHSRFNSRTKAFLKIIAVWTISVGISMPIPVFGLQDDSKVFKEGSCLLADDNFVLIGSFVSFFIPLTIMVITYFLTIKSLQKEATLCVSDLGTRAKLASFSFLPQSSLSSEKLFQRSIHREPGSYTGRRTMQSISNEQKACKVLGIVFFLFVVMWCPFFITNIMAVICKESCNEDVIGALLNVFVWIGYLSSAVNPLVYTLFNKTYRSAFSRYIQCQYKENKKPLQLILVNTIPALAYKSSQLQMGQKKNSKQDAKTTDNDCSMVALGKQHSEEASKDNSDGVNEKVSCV
T2 sequence (P28223 whole entry): as the sequence (P28223 whole entry, looked up, one chain of several) above
Sodium-dependent serotonin transporter, sequence (P31645 whole entry): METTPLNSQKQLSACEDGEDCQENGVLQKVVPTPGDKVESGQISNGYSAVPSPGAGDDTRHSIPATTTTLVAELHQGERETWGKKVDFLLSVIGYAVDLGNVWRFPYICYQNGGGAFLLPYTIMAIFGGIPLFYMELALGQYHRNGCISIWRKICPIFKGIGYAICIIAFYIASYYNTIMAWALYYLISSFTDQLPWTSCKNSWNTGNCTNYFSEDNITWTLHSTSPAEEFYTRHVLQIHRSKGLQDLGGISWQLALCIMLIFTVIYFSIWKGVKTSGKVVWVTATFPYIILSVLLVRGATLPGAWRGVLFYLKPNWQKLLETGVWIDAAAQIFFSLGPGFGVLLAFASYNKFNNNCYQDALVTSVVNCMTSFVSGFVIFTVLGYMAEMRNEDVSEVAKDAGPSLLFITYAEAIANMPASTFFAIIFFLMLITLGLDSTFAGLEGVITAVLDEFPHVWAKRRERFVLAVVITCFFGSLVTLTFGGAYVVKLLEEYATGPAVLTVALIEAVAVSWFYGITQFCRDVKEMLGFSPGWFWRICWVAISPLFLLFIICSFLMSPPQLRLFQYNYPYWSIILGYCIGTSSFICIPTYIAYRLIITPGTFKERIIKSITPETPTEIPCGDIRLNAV

| SMILES | Ratio EC50 (Homo sapiens) | EC50 [1] [nM] | Emax [2] [%] | EC50 [3] [nM] | Emax [4] [%] | Emax [7] [%] | Activity [3] | Activity [5] | further results |
| --- | --- | --- | --- | --- | --- | --- | --- | --- | --- |
| NC[C@H]1C[C@@H]1c1ccccc1 | 7.2 | 5.2 | 79 | 37 | 111 | 108 | – | – | EC50 [5]: 1400 nM; Ratio EC50 [6]: 268 |
| NC[C@H]1C[C@@H]1c1ccccc1Br | 17 | 0.78 | 76 | 13 | 102 | 116 | – | – | Ki [8]: 3400 nM; Ki [9]: 3820 nM; Ki [10]: 16 nM; Ki [11]: 246 nM; Ki [12]: 2110 nM; EC50 [5]: 67 nM; Ki [13]: 66 nM; Ratio Ki [14]: 0.24; Ratio EC50 [6]: 86; Ratio Ki [15]: 3.7 |
| CN[C@H]1CC[C@@H](c2ccc(Cl)c(Cl)c2)c2ccccc21 | – | – | – | – | – | – | – | – | Activity (Mus musculus [16]): Active |
| CN(C)[C@H]1C[C@@H]1c1ccccc1 (racemic) | – | – | < 12 | – | -2 | < 12 | inactive | inactive | Activity [17]: inactive |
| CN[C@H]1C[C@@H]1c1ccccc1 (racemic) | – | – | < 12 | – | 6 | < 12 | inactive | inactive | Activity [17]: inactive |
| c1ccc(CN[C@H]2C[C@@H]2c2ccccc2)cc1 (racemic) | – | – | < 12 | – | -1 | < 12 | inactive | inactive | Activity [17]: inactive |
| Cc1cccc([C@H]2C[C@@H]2CN)c1.Cl (relative stereo) | 14 | – | 86 | – | 93 | 95 | – | – | Activity (Mus musculus [18]): 38%; Ratio Ki [14]: 0.32; Activity (Mus musculus [16]; route intraperitoneal): 28%; Activity (Mus musculus [19]): 38%; Ratio EC50 [6]: 123; Ratio Ki [15]: 6.9 |
| N#Cc1ccc(-c2cccc([C@H]3C[C@@H]3CN)c2)cc1 (relative stereo) | – | > 1000 | < 12 | – | < 12 | 41 | inactive | inactive | – |
| C#Cc1cccc([C@H]2C[C@@H]2CN)c1 (relative stereo) | 1.4 | 136 | 42 | 185 | 84 | 91 | – | – | EC50 [5]: > 10000 nM |
| NC[C@H]1C[C@@H]1c1cccc(-c2cc3ccccc3o2)c1 (relative stereo) | – | > 1000 | < 12 | – | < 12 | 39 | inactive | inactive | – |
| CC(=O)Nc1cccc([C@H]2C[C@@H]2CN)c1 (relative stereo) | – | > 1000 | < 12 | – | < 12 | 39 | inactive | inactive | – |
| CC(=O)Nc1ccccc1[C@H]1C[C@@H]1CN (relative stereo) | – | > 1000 | < 12 | – | < 12 | 30 | inactive | inactive | – |
| NC[C@H]1C[C@@H]1c1cccc(C#CCCCCO)c1 (relative stereo) | > 1 | 332 | < 12 | 1740 | 17 | 79 | – | inactive | Ratio EC50 [6]: > 30 |
| NC[C@H]1C[C@@H]1c1ccc(-c2ccc(F)cc2)cc1 (relative stereo) | – | > 1000 | < 12 | > 1000 | 10 | 45 | – | inactive | – |
| NC[C@H]1C[C@@H]1c1ccc(-c2ccco2)cc1 (relative stereo) | – | 1200 | < 12 | – | < 12 | 75 | inactive | inactive | – |
| NC[C@H]1C[C@@H]1c1ccccc1C#CCCCCO (relative stereo) | 0.88 | 232 | < 12 | 204 | 84 | 88 | – | inactive | Ratio EC50 [6]: > 43 |
| NC[C@H]1C[C@@H]1c1ccccc1-c1ccc(F)cc1 (relative stereo) | > 3 | 301 | < 12 | > 1000 | 43 | 74 | – | inactive | – |
| NC[C@H]1C[C@@H]1c1cccc(-c2ccc(F)cc2)c1 (relative stereo) | – | 695 | < 12 | – | < 12 | 79 | inactive | inactive | – |
| NC[C@H]1C[C@@H]1c1ccccc1-c1cc2ccccc2o1 (relative stereo) | > 1 | 1960 | < 12 | > 1000 | 10 | 66 | – | inactive | – |
| NC[C@H]1C[C@@H]1c1ccccc1NC(=O)c1ccccc1 (relative stereo) | – | > 1000 | < 12 | – | < 12 | 39 | inactive | inactive | – |
| NC[C@H]1C[C@@H]1c1ccccc1NC(=O)Nc1ccc(Cl)cc1 (relative stereo) | – | > 1000 | < 12 | – | < 12 | 38 | inactive | inactive | – |
| NC[C@H]1C[C@@H]1c1cccc(NCc2ccccc2)c1 (relative stereo) | – | 1180 | < 12 | – | < 12 | 77 | inactive | inactive | – |
| NC[C@@H]1C[C@H]1c1ccccc1Br (relative stereo) [listing 1 of 2 here] | – | 1.3 | – | 4.8 | – | – | – | – | Ki [8]: 2730 nM; Ki [9]: 2720 nM; Ki [10]: 22 nM; Ki [11]: 655 nM; Ki [12]: > 10000 nM; EC50 [5]: 94 nM; Ki [13]: 124 nM |
| NC[C@H]1C[C@@H]1c1cccc(-c2ccc(C(F)(F)F)cc2)c1 (relative stereo) | – | > 1000 | < 12 | – | < 12 | 61 | inactive | inactive | – |
| NC[C@H]1C[C@@H]1c1cccc(-c2ccc(Cl)cc2)c1 (relative stereo) | – | 1580 | < 12 | – | < 12 | 87 | inactive | inactive | – |
| NC[C@@H]1C[C@H]1c1ccccc1Br (relative stereo) [listing 2 of 2 here] | 3.7 | – | 71 | – | 86 | 76 | – | – | Ratio Ki [14]: 0.18; Ratio EC50 [6]: 73; Ratio Ki [15]: 5.3 |
| NC[C@H]1C[C@@H]1c1ccc(F)cc1 (relative stereo) | 1.9 | – | 67 | – | 89 | 93 | – | – | Ratio Ki [14]: 0.37; Ratio EC50 [6]: 47; Ratio Ki [15]: 11.5 |
| NC[C@H]1C[C@@H]1c1ccc(F)cc1Cl (relative stereo) | 7.3 | – | 91 | – | 97 | 100 | – | – | Ratio Ki [14]: 0.08; Ratio EC50 [6]: 30; Ratio Ki [15]: 1.2 |
| NC[C@H]1C[C@@H]1c1ccc(O)cc1 (relative stereo) | – | – | < 12 | – | < 12 | < 12 | inactive | inactive | Activity [17]: inactive |
| C[C@H]1CNCCc2ccc(Cl)cc21 [LORCASERIN] | – | – | 26 | – | – | 124 | – | – | Ki [8]: > 10000 nM; Ki [12]: > 10000 nM |
